Test [1] can be described thus: Antiischemic activity against Na2S2O4-induced hypoxia/reoxygenation cell injury in neonatal rat primary cardiac myocytes assessed as cell viability at 10^-4 mol/L by MTT assay. The following applies: Cardiac muscle cell. The test is classed as functional. In outline: (§1)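 Neonatal rat primary cardiomyocytes, six wells per group. Hypoxia induced with 50 mmol/L Na2S2O4 in serum-free DMEM for 2 h, then reoxygenated 4 h in DMEM with 10% serum. Drug added in serum-free DMEM 1 h before reoxygenation, final 10^-6, 10^-5, 10^-4 mol/L. MTT (5 mg/mL) for 4 h, formazan dissolved in DMSO, A490. Survival = treated OD/normal control OD.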
On the technique in general: Tetrazolium dyes change colour on reduction, which living cells bring about.

The nature of test [2]: Antiischemic activity against Na2S2O4-induced hypoxia/reoxygenation cell injury in neonatal rat primary cardiac myocytes assessed as increase in cell survival rate at 10^-6 mol/L by MTT assay. The test is classed as functional, Cardiac muscle cell. A digest of the protocol:
as §1

Test [3] is described as follows: Antiischemic activity against Na2S2O4-induced hypoxia/reoxygenation cell injury in neonatal rat primary cardiac myocytes assessed as cell viability at 10^-5 mol/L by MTT assay. Format: functional. The conditions noted are these: Cardiac muscle cell. In outline: as §1
The nature of test [4]: Antiischemic activity against Na2S2O4-induced hypoxia/reoxygenation cell injury in neonatal rat primary cardiac myocytes assessed as increase in cell survival rate at 10^-4 mol/L by MTT assay. Format: functional, Cardiac muscle cell. In outline: as §1
Test [5] in a line: Antiischemic activity against Na2S2O4-induced hypoxia/reoxygenation cell injury in neonatal rat primary cardiac myocytes assessed as cell viability at 10^-6 mol/L by MTT assay. The test is classed as functional. The conditions noted are these: Cardiac muscle cell. A digest of the protocol:
as §1

A short description of test [6]: Antiischemic activity against Na2S2O4-induced hypoxia/reoxygenation cell injury in neonatal rat primary cardiac myocytes assessed as increase in cell survival rate at 10^-5 mol/L by MTT assay. The test is classed as functional, Cardiac muscle cell. A digest of the protocol: as §1

As for `COc1ccc(CN2CCN(Cc3ccc(C(=O)N=C(N)N)cc3[N+](=O)[O-])CC2)c(OC)c1OC`, in test [1], the MTT OD at 100 µM stood at 0.532 absorbance. For the same molecule, the Activity in test [2] was 50.41%; in test [4], 69.24%; in test [6], 59.78%. Moreover, the MTT OD at 10 µM in test [3] amounted to 0.44 absorbance. Moreover, in test [5], the MTT OD at 1 µM was found to be 0.37 absorbance.

`COc1ccc(CN2CCN(CCOc3ccc(C(=O)NC(=N)N)cc3NC(=O)c3ccccc3[N+](=O)[O-])CC2)c(OC)c1OC`: the MTT OD at 100 µM in test [1] came out at 0.434 absorbance. Moreover, the Activity in test [2] is 48.05%; in test [4], 56.48%; in test [6], 51.45%. For the same molecule, in test [3], the MTT OD at 10 µM amounted to 0.379 absorbance. For the same molecule, the MTT OD at 1 µM in test [5] was found to be 0.353 absorbance.

On to `COc1ccc(CN2CCN(CCOc3ccc(C(=O)NC(=N)N)cc3NC(=O)c3ccc(Cl)cc3Cl)CC2)c(OC)c1OC`, for which the MTT OD at 100 µM in test [1] was determined as 0.488 absorbance. Also, the Activity is given as 49.27% in test [2], 58.33% in test [4] and 55.52% in test [6]. The MTT OD at 10 µM in test [3] was 0.409 absorbance. Further, the MTT OD at 1 µM in test [5] stood at 0.362 absorbance.

Consider `COc1ccc(CN2CCN(CCOc3ccc(C(=O)NC(=N)N)cc3NC(=O)c3sccc3C)CC2)c(OC)c1OC`, for which the MTT OD at 100 µM in test [1] was 0.556 absorbance. The figures for the Activity in test [2], in test [4] and in test [6] were 53.22%, 72.41% and 61.63%, respectively. Also, the MTT OD at 10 µM in test [3] turned out to be 0.454 absorbance. Besides, the MTT OD at 1 µM in test [5] was found to be 0.391 absorbance.

The values above are taken from ChEMBL document CHEMBL1828582, “Synthesis and Na+/H+ exchanger inhibitory activity of benzoylguanidine derivatives” (Eur J Med Chem, 2011).
